Source: PubChem BioAssay (several laboratories)
Hits are enriched below; roughly 1.7% of the tested compounds scored in any of these assays.
LMPTP block: blocks human LMPTP phosphatase | AID 651560 | recombinant LMPTP-A, OMFP fluorogenic substrate, fluorescence intensity | 0.22% of 360,000 active | inhibition, % at 20 µM;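 active means compounds that cut the enzyme signal by at least half of the control window in the single-dose screen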;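 further: plate controls were DMSO wells with enzyme plus substrate for no effect and substrate without enzyme for full effect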
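Test system: LMPTP-A phosphatase enzyme; input: 0.625 nM LMPTP-A final; reagent: OMFP substrate, 400 µM final; compound dosing: 20 µM single dose, 3% DMSO; incubation: 50 min dark incubation at room temperature; measured by: endpoint fluorescence intensity from OMFP dephosphorylation; measure: % inhibition relative to no-enzyme and uninhibited control wells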
Scp-1 inhibitor: Scp-1 (human) phosphatase inhibition; Recombinant Scp1, phosphopeptide, malachite green phosphate absorbance; inhibition, % at 20 µM; 0.88% of 340,000 active; AID 493091;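 active means inhibition above about 50% at 20 µM, limit read from the data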;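 further: plate controls were DMSO wells with enzyme for no effect and wells lacking enzyme for full effect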
Target sequence (Q9GZU7 76-261 limits assumed): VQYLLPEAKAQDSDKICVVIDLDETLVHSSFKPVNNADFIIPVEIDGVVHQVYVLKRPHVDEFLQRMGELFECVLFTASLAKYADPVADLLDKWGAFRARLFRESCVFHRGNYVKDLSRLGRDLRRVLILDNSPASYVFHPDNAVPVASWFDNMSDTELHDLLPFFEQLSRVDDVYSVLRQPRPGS
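Test system – truncated SCP-1 phosphatase (76-261aa) · Reagent – Phosphorylated 17-residue peptide substrate · Incubation – 45 min room-temperature reaction, 5 min colour, 30 min stabiliser · Detection – colorimetric phosphate reagent with accelerator and stabiliser, absorbance at 630 nm · Measure – % inhibition at 20 µM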
STEP block: STEP (human) phosphatase inhibition | recombinant STEP, OMFP fluorogenic substrate, fluorescence | AID 588621 | inhibition, % at 20 µM | 0.25% of 360,000 active | P54829;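 active means inhibition at 20 µM, scaled per plate between control wells, above about 37%, limit read from the data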;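 further: 0% = DMSO with enzyme and substrate and 100% = substrate only without enzyme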
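Material: STEP (striatal-enriched tyrosine phosphatase) enzyme, cell-free | Medium: 50 mM Bis-Tris pH 6.0 with 2.5 mM DTT and 0.005% Tween 20 | Read-out: Percent inhibition scaled to no-enzyme and uninhibited-enzyme controls, plate-pattern corrected | Signal: Fluorescence read at 480 nm ex / 540 nm em | Times: 20 min reaction, room temperature, in the dark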
Casp6 inh: blocks human caspase-6 cleavage activity. P55212. purified caspase-6, Z-VEID-R110 cleavage fluorescence. inhibition, % at 12.5 µM. 0.53% of 350,000 active. AID 686996;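 active means mean inhibition across replicates at least about 35%, with every replicate also reaching that limit, limit read from the data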;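 further: 0% = median of neutral control wells and 100% = no fluorescence left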
Target sequence (P55212 24-179 limits assumed): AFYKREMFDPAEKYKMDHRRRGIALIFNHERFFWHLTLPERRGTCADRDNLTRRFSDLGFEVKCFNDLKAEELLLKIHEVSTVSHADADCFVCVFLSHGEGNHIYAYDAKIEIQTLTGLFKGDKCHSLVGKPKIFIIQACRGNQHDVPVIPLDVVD
Target sequence (P55212 194-293 limits assumed): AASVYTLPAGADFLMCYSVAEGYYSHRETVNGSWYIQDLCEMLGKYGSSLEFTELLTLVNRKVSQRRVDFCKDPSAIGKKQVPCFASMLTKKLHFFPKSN
SUMO1-SIM PPI: SUMO1-SIM interaction modulation; inhibition, % at 20 µM; AID 602429; 0.33% of 360,000 active; SUMO1 binding to a labelled peptide, TR-FRET, 1 h; P63165; in the data active means inhibition above about 37%
Target sequence (P63165 whole entry, looked up): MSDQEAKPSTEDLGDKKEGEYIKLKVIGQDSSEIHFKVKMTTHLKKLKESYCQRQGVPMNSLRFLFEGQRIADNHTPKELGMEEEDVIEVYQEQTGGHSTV
DNMT1 inh: DNMT1 (human) enzyme inhibition; P26358; DNMT1 molecular beacon, Hinp1I cleavage, fluorescence; inhibition (reported as % activation of signal), % at 10 µM; 0.83% of 360,000 active; AID 588458; in the data active means inhibition above about 50%
The depositor's hits bear a star; / = no result given.

SMILES	LMPTP block	Scp-1 inhibitor	STEP block	Casp6 inh	SUMO1-SIM PPI	DNMT1 inh
CCCCNC(=O)CN1C(=O)COc2ccc(S(=O)(=O)N3CCCCCC3)cc21	0	-2	0	0	9	2
O=C(Cc1ccc(Cl)cc1)Nc1cccnc1	0	-1	-2	1	0	-2
O=C(c1cc2c(s1)CCCC2)N1CCN(Cc2ccc3c(c2)OCO3)CC1	-3	-5	1	/	-1	-1
c1ccc2c(-c3nc4ccccc4[nH]3)cccc2c1	0	/	-1	-2	4	0
CSc1ccccc1NC(=O)COC(=O)/C=C/c1ccco1	4	37	7	41*	-10	26
O=C(Nc1ccc2oc(=O)ccc2c1)c1ccc(-c2ccccc2[N+](=O)[O-])o1	11	0	7	0	57*	-2
[O-][n+]1cccc2cccc(O)c21	-1	-10	0	25	-6	-5
Cc1cc(=O)oc2c(C)c(OCC(=O)N3CCC(C(=O)O)CC3)ccc12	1	-1	-2	-1	9	-3
CC(=O)c1cccc(NC(=O)Cn2nc(-c3ccccc3Cl)ccc2=O)c1	1	-3	0	1	0	-1
Cc1ccc(S(=O)(=O)N(C)C[C@H]2Oc3ccc(NC(=O)Nc4ccccc4)cc3CC(=O)N([C@@H](C)CO)C[C@@H]2C)cc1	/	/	/	2	/	/
Cc1ccc(-c2nnc(-c3ccc4c(c3)OCO4)o2)cc1	7	8	-3	-3	68*	8
COc1ccc(S(=O)(=O)Nc2ccc3c(c2)C(=O)N([C@H](C)CO)C[C@@H](C)[C@H](CN(C)S(=O)(=O)c2ccccc2)O3)cc1	/	/	/	3	/	/
CCN1C(=O)N/C(=C/c2ccc(C)o2)C1=O	1	1	-3	42*	-6	9
COc1ccc(NS(=O)(=O)c2cccs2)c(OC)c1	-2	-1	-4	/	3	1
O=C(COc1ccccc1)Nc1sc2c(c1C(=O)NCc1cccnc1)CCCC2	51*	7	4	/	-4	30
Oc1ccc(C=NNC(=S)Nc2ccc(F)cc2)c(O)c1	1	-10	-5	0	53*	-5
CC(/C=C1\N=C(SCc2ccccc2Cl)SC1=O)=C\c1ccccc1	2	-5	-2	/	0	101*
CC1=C(C#N)c2nc(N)c(C#N)c(C)c2/C1=C\c1ccc(-c2ccccc2C(=O)O)o1	24	63*	19	54*	30	62*
CC(C)NC(=O)C1(C)CCN1C(=O)c1ccc2c(c1)OCO2 (stereo unspecified)	1	/	1	71*	0	2
O=C(NCCCN1CCCC1)c1ccc2c(c1)N(Cc1cccc(Cl)c1)C(=O)c1ccccc1S2(=O)=O	2	/	1	65*	-10	-5
Cc1noc(C)c1NC(=O)Nc1cccc2c1O[C@H](CN(C)Cc1ccc3c(c1)OCO3)[C@@H](C)CN([C@H](C)CO)C2=O	/	/	/	1	/	/
COc1ccccc1C(=O)Nc1ccnn1C1CCN(C(=O)C2CCOC2)CC1 (stereo unspecified)	-1	-1	0	0	-1	1
CC(C(=O)Nc1ccc(C(=O)O)c(O)c1)N1C(=O)/C(=C\c2ccco2)SC1=S (stereo unspecified)	23	70*	64*	/	88*	95*
Cc1ccc(N=c2ssnc2Cl)cc1	47	1	7	/	-8	-1
COc1cc(/C=N/N2CCOCC2)ccc1OC(=O)c1ccco1	-1	-1	0	-1	-2	1
SMILES	LMPTP block	Scp-1 inhibitor	STEP block	Casp6 inh	SUMO1-SIM PPI	DNMT1 inh
O=C(Cc1cccs1)OCC(=O)c1ccco1	3	70*	11	/	5	65*
COc1ccc(NC(=O)c2cc(-c3ccco3)nc3ccccc23)cc1	3	45	8	5	-1	12
COc1ccc(C(c2c(NC(=O)c3ccco3)sc(C)c2C)N2CCOCC2)cc1 (stereo unspecified)	5	-1	-1	55*	2	-7
C/C(=N\S(=O)(=O)c1ccc(C)cc1)N(C)C	0	-4	-2	6	45*	9
O=C(COC(=O)c1cncc(Br)c1)NC12CC3CC(CC(C3)C1)C2	-1	/	-2	0	2	2
CCOc1ccc(NC(=O)CC2C(=O)NCCN2C(=O)c2ccc(Cl)cc2)cc1 (stereo unspecified)	-1	-5	-1	0	-1	-1
COc1ccc(S(=O)(=O)NCCN2CCOCC2)c2ccccc12	-1	-6	1	/	-1	-2
N#Cc1c(SCC(=O)Nc2ccc(Cl)cc2Cl)sc2c(O)cc(=O)[nH]c12	22	41	7	40*	4	21
Fc1ccc(-c2cnc3n2CCCCC3)cc1	-2	-12	-3	6	1	0
CSc1ccccc1NC(=O)CSCc1ccccc1Br	3	-4	2	/	3	-7
O=C(CCCN1C(=O)/C(=C/c2ccccc2)SC1=S)Nc1ccc(C(=O)O)c(O)c1	3	-8	0	25	-24	-1
Cc1cccc(/C=N\NC(=O)c2ccc(Cl)cc2)c1O	41	95*	16	0	0	6
CN1CCN(C(=O)c2sc(=S)n(-c3ccccc3)c2N)CC1	2	22	96*	/	-11	-2
c1ccc2c(-c3nnc4n3CCCCC4)c[nH]c2c1	1	-3	1	/	-2	1
O=C(O)c1c[nH]c2ccc(S(=O)(=O)N3CCN(c4ccc(F)cc4)CC3)cc2c1=O	59*	17	76*	30	4	9
CCNC(=O)[C@@H]1[C@@H](CO)[C@@H]2Cn3c(ccc(-c4ccccc4)c3=O)[C@@H]2N1CC1CC1	/	/	/	2	/	/
CNC[C@H]1Oc2ncc(C#CC3(O)CCCC3)cc2C(=O)N([C@@H](C)CO)C[C@H]1C	/	/	/	0	/	/
CC[C@H]1OC(=O)[C@H](C)[C@@H](O[C@H]2C[C@@](C)(OC)[C@@H](O)[C@H](C)O2)[C@H](C)[C@@H](O[C@@H]2O[C@H](C)C[C@H](N(C)C)[C@H]2O)[C@](C)(O)C[C@@H](C)C(=O)[C@H](C)[C@@H](O)[C@]1(C)O	75*	8	1	10	14	77*
Cc1cccc(C)c1-n1cccc1/C=C1\SC(=S)N(c2cccc(C(=O)O)c2)C1=O	6	-4	1	37*	0	25
CC(C)(C)S(=O)N1Cc2cc(C(=O)N3CCc4ccccc4C3)nc(-c3cccc(-c4cccnc4)c3)c2[C@@H]1CCO (stereo partly specified)	10	/	-4	42*	4	-17
CCOc1ccccc1N1CCN(C(=S)NCc2ccco2)CC1	-1	-3	-1	/	0	-6
O=C1C=C(C2CCCCC2)C(=O)c2ccccc21	1	-13	3	50*	-28	2
